Where a name gives a salt, the structure may show the parent alone. Active and inactive are the calls of the source. No cut-off for these calls is given here.
Tests used:
Helminthosporium [1] = experiment: Antifungal activity against Helminthosporium ATCC 4671 at 1 mg/ml after 48 hrs by agar-well diffusion assay; assay type: functional
In short: (§1)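 Fungi and yeasts streaked on mycophil agar from broth culture diluted 1:10 in sterile water; 100 μl of compound at 1 mg/ml placed in 11 mm cork-borer wells; plates held at 30°. Inhibition zone width (mm) recorded at 48 and 72 h and coded – to ++++ (1–2, 3–6, 7–12, >13 mm); amphotericin B positive control.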

Bacillus subtilis [2] = experiment: Antibacterial activity against Bacillus subtilis ATCC 6633 at 1 mg/ml after 24 hrs by agar-well diffusion assay; assay type: functional; settings: ATCC 6633, 24 h, read-out: IZ
In short: (§2)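 Agar-well diffusion on eugon agar, bacteria streaked by quadrant method from broth culture diluted 1:10 in sterile water; 11 mm wells given 100 μl of compound at 1 mg/ml; 37° incubation. Zone width (mm) read at 24 and 48 h, coded –, + (1–2), ++ (3–6), +++ (7–12), ++++ (>13); streptomycin sulfate positive control.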

[3] = tested on: Mycolicibacterium smegmatis; experiment: Antibacterial activity against Mycobacterium smegmatis ATCC 607 at 1 mg/ml after 48 hrs by agar-well diffusion assay; assay type: functional; settings: ATCC 607, 48 h, read-out: IZ
In short: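 Quadrant-streaked eugon agar plates (broth culture diluted 1:10 in water) with 11 mm wells receiving 100 μl of 1 mg/ml compound, incubated at 37°; inhibition zone width in mm scored at 48 h and 72 h as –, +, ++, +++, ++++ (1–2, 3–6, 7–12, >13 mm); streptomycin sulfate control.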

Saccharomyces cerevisiae [4] = experiment: Antifungal activity against Saccharomyces cerevisiae ATCC 9763 at 1 mg/ml after 72 hrs by agar-well diffusion assay; assay type: functional; in short: as §1
Bacillus subtilis [5] = experiment: Antibacterial activity against Bacillus subtilis ATCC 6633 at 1 mg/ml after 48 hrs by agar-well diffusion assay; assay type: functional; settings: ATCC 6633, 48 h, read-out: IZ; in short: as §2
[6] = tested on: Trichophyton mentagrophytes; experiment: Antifungal activity against Trichophyton mentagrophytes ATCC 9972 at 1 mg/ml after 48 hrs by agar-well diffusion assay; assay type: functional; in short: as §1
Helminthosporium [7] = experiment: Antifungal activity against Helminthosporium ATCC 4671 at 1 mg/ml after 72 hrs by agar-well diffusion assay; assay type: functional; in short: as §1
Trametes sanguinea [8] = experiment: Antifungal activity against Polyporus sanguineus ATCC 16422 at 1 mg/ml after 72 hrs by agar-well diffusion assay; assay type: functional; in short: as §1
Staphylococcus aureus [9] = experiment: Antibacterial activity against Staphylococcus aureus ATCC 6538 at 1 mg/ml after 24 hrs by agar-well diffusion assay; assay type: functional; settings: for zone of inhibition at 1000 µg/mL: ATCC 6538, 24 h, read-out: IZ; in short: as §2
[10] = tested on: Mycolicibacterium smegmatis; experiment: Antibacterial activity against Mycobacterium smegmatis ATCC 607 at 1 mg/ml after 48 hrs by agar-well diffusion assay; settings: ATCC 607, 48 h, read-out: IZ
Candida albicans [11] = experiment: Antifungal activity against Candida albicans ATCC 10231 at 1 mg/ml after 48 hrs by agar-well diffusion assay; assay type: functional; settings: ATCC 10231, 48 h, read-out: IZ; in short: as §1
Pseudomonas aeruginosa [12] = experiment: Antibacterial activity against Pseudomonas aeruginosa ATCC 15442 at 1 mg/ml after 24 hrs by agar-well diffusion assay; assay type: functional; in short: as §2
Aspergillus niger [13] = experiment: Antifungal activity against Aspergillus niger ATCC 16888 at 1 mg/ml after 48 hrs by agar-well diffusion assay; assay type: functional; in short: as §1
Candida albicans [14] = experiment: Antifungal activity against Candida albicans ATCC 10231 at 1 mg/ml after 72 hrs by agar-well diffusion assay; assay type: functional; settings: ATCC 10231, 72 h, read-out: IZ; in short: as §1
Pseudomonas aeruginosa [15] = experiment: Antibacterial activity against Pseudomonas aeruginosa ATCC 15442 at 1 mg/ml after 48 hrs by agar-well diffusion assay; assay type: functional; in short: as §2
Escherichia coli [16] = experiment: Antibacterial activity against Escherichia coli ATCC 10536 at 1 mg/ml after 48 hrs by agar-well diffusion assay; assay type: functional; in short: as §2
Aspergillus niger [17] = experiment: Antifungal activity against Aspergillus niger ATCC 16888 at 1 mg/ml after 72 hrs by agar-well diffusion assay; assay type: functional; in short: as §1
Escherichia coli [18] = experiment: Antibacterial activity against Escherichia coli ATCC 10536 at 1 mg/ml after 24 hrs by agar-well diffusion assay; assay type: functional; in short: as §2
Trametes sanguinea [19] = experiment: Antifungal activity against Polyporus sanguineus ATCC 16422 at 1 mg/ml after 48 hrs by agar-well diffusion assay; assay type: functional; in short: as §1
Saccharomyces cerevisiae [20] = experiment: Antifungal activity against Saccharomyces cerevisiae ATCC 9763 at 1 mg/ml after 48 hrs by agar-well diffusion assay; assay type: functional; in short: as §1
[21] = tested on: Trichophyton mentagrophytes; experiment: Antifungal activity against Trichophyton mentagrophytes ATCC 9972 at 1 mg/ml after 72 hrs by agar-well diffusion assay; assay type: functional; in short: as §1
Staphylococcus aureus [22] = experiment: Antibacterial activity against Staphylococcus aureus ATCC 6538 at 1 mg/ml after 48 hrs by agar-well diffusion assay; assay type: functional; settings: for zone of inhibition at 1000 µg/mL: ATCC 6538, 48 h, read-out: IZ; in short: as §2

| Structure (SMILES) | inhibition zone (IZ) (Helminthosporium [1]) | zone of inhibition at 1000 µg/mL (Bacillus subtilis [2]) [mm] | zone of inhibition at 1000 µg/mL [3] [mm] | inhibition zone (IZ) (Saccharomyces cerevisiae [4]) | zone of inhibition at 1000 µg/mL (Bacillus subtilis [5]) [mm] | inhibition zone (IZ) [6] | inhibition zone (IZ) (Trametes sanguinea [8]) | zone of inhibition at 1000 µg/mL (Staphylococcus aureus [9]) [mm] | zone of inhibition at 1000 µg/mL [10] [mm] | zone of inhibition at 1000 µg/mL (Candida albicans [11]) [mm] | inhibition zone (IZ) (Pseudomonas aeruginosa [12]) | inhibition zone (IZ) (Aspergillus niger [13]) | zone of inhibition at 1000 µg/mL (Candida albicans [14]) [mm] | inhibition zone (IZ) (Pseudomonas aeruginosa [15]) | inhibition zone (IZ) (Escherichia coli [16]) | inhibition zone (IZ) (Aspergillus niger [17]) | inhibition zone (IZ) (Escherichia coli [18]) | inhibition zone (IZ) (Trametes sanguinea [19]) | inhibition zone (IZ) (Saccharomyces cerevisiae [20]) | zone of inhibition at 1000 µg/mL (Staphylococcus aureus [22]) [mm] | also measured |
| --- | --- | --- | --- | --- | --- | --- | --- | --- | --- | --- | --- | --- | --- | --- | --- | --- | --- | --- | --- | --- | --- |
| C=C(C)[C@@H]1CC[C@@]23C[C@@H]4[C@@H](C[C@H]2[C@]1(C)CCCO)[C@@]4(C)C3 | inactive | 3 | 1 | inactive | 3 | inactive | inactive | 1 | 1 | 1 | inactive | inactive | 1 | inactive | inactive | inactive | inactive | inactive | inactive |  | inhibition zone (IZ) (Helminthosporium [7]): inactive; inhibition zone (IZ) [21]: inactive; inhibition zone (IZ) (Staphylococcus aureus [22]): inactive |
| COC(=O)C1=CCC[C@@H]2[C@@](C)(CCc3ccoc3)[C@H](C)CC[C@@]12C [HARDWICKIC ACID METHYL ESTER] |  | 1 | 1 | inactive | 1 |  | inactive | 1 | 1 | 1 | inactive | inactive | 1 | inactive | inactive | inactive | inactive | inactive | inactive | 1 | zone of inhibition at 1000 µg/mL (Helminthosporium [1]; ATCC 4671, 48 h, read-out: IZ): 1 mm; zone of inhibition at 1000 µg/mL ([6]; ATCC 9972, 48 h, read-out: IZ): 1 mm; zone of inhibition at 1000 µg/mL (Helminthosporium [7]; ATCC 4671, 72 h, read-out: IZ): 1 mm; zone of inhibition at 1000 µg/mL ([21]; ATCC 9972, 72 h, read-out: IZ): 1 mm |
| COC(=O)CC[C@]1(C)C(C(C)=O)CC[C@@]23C[C@@H]4[C@@H](CC21)[C@@]4(C)C3 (stereo not given in full) | inactive | 7 |  | inactive | 3 | inactive | inactive |  | 3 | 1 | inactive | inactive | 1 | inactive | inactive | inactive | inactive | inactive | inactive |  | inhibition zone (IZ) (Helminthosporium [7]): inactive; inhibition zone (IZ) (Staphylococcus aureus [9]): inactive; inhibition zone (IZ) [21]: inactive; inhibition zone (IZ) (Staphylococcus aureus [22]): inactive |
| C=C(C)[C@@H]1CC[C@@]23C[C@@H]4[C@@H](C[C@H]2[C@]1(C)CCC(=O)OC)[C@@]4(C)C3 |  | 1 | 1 |  | 1 |  |  | 1 | 1 |  | inactive |  |  | inactive | inactive |  | inactive |  |  | 1 |  |
| CN[C@@H]1[C@H](O[C@H]2[C@H](O[C@H]3[C@H](O)[C@@H](O)[C@H](N=C(N)N)[C@@H](O)[C@@H]3N=C(N)N)O[C@@H](C)[C@]2(O)C=O)O[C@@H](CO)[C@H](O)[C@H]1O [STREPTOMYCIN SULFATE] |  | 7 | > 12 |  | 7 |  |  | 7 | > 12 |  |  |  |  |  |  |  |  |  |  | 7 | zone of inhibition at 1000 µg/mL (Pseudomonas aeruginosa [12]; ATCC 15442, 24 h, read-out: IZ): 7 mm; zone of inhibition at 1000 µg/mL (Pseudomonas aeruginosa [15]; ATCC 15442, 48 h, read-out: IZ): 3 mm; zone of inhibition at 1000 µg/mL (Escherichia coli [16]; ATCC 10536, 48 h, read-out: IZ): 7 mm; zone of inhibition at 1000 µg/mL (Escherichia coli [18]; ATCC 10536, 24 h, read-out: IZ): 7 mm |

Source: ChEMBL document CHEMBL1150203, “Antimicrobial diterpenes of Croton sonderianus, 1. Hardwickic and 3,4-secotrachylobanoic acids” (1991)
